For series [1], the target named is MAP/microtubule affinity-regulating kinase 3 (Homo sapiens) (UniProt P27448). Briefly: Inhibition of recombinant full-length human MARK3 at 1 uM using KKKVSRSGLYRSPSMPENLNRPR as substrate measured after 40 mins in presence of [gamma33P]ATP by scintillation counting method relative to control.
Series [2] addresses Serine/threonine-protein kinase MAK (Homo sapiens) (UniProt P20794). Briefly: Inhibition of recombinant full-length human MAK at 1 uM using RRRFRPASPLRGPPK as substrate measured after 120 mins in presence of [gamma33P]ATP by scintillation counting method relative to control.
Series [3] relates to SiHa. Description: Antiproliferative activity against human SiHa cells assessed as inhibition of cell viability at 500 nM after 72 hrs by CCK-8 assay relative to control. The series is classed as functional. The procedure, abridged: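 Single-concentration viability screen using CCK-8. Cells were seeded at 3000/well and treated for 72 h. A450 read after 1-4 h with reagent. Percent inhibition calculated against untreated control and blank wells as (Ac−As)/(Ac−Ab)×100%.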
Background: Tetrazolium dyes change colour on reduction, which living cells bring about.

The target in series [4] is G protein-coupled receptor kinase 3 (Homo sapiens) (UniProt P35626). Briefly: Inhibition of recombinant full-length human GRK3 at 1 uM using casein as substrate measured after 40 mins in presence of [gamma33P]ATP by scintillation counting method relative to control.
The target in series [5] is Inhibitor of nuclear factor kappa-B kinase subunit beta (Homo sapiens) (UniProt O14920). Description: Inhibition of recombinant full-length human IKKbeta at 1 uM using peptide substrate measured after 40 mins in presence of [gamma33P]ATP by scintillation counting method relative to control.
Series [6] in a line: Half life in human liver microsomes at 2 uM in presence of NADPH measured up to 1 hr by HPLC analysis. The series is classed as ADME, Microsome. The procedure, abridged:
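Compound at 2 μM incubated at 37 °C with liver microsomes (1 mg/mL), 3 mM MgCl2 and 0.1 M phosphate buffer pH 7.4; 5 min preincubation, then started with 3 mM NADPH. Aliquots (n = 3) at 0, 10, 20, 30, 45, 60 min quenched with ice-cold acetonitrile, centrifuged, supernatant by HPLC. t1/2 from linear-regression kinetic constant k.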

Series [7] deals with Serine-protein kinase ATM (Homo sapiens) (UniProt Q13315). Briefly: Inhibition of recombinant full-length human ATM at 1 uM using GST-cMyc-p53 as substrate measured after 40 mins by ELISA relative to control. (In general: An ELISA detects its analyte on a solid surface through an enzyme-linked reagent.)
The target in series [8] is Platelet-derived growth factor receptor alpha (Homo sapiens) (UniProt P16234). Description: Inhibition of recombinant human PDGFRalpha (550 to end residues) at 1 uM using poly[Glu:Tyr] (4:1) as substrate measured after 40 mins in presence of [gamma33P]ATP by scintillation counting method relative to control.
The target in series [9] is Dual specificity mitogen-activated protein kinase kinase 6 (Homo sapiens) (UniProt P52564). Briefly: Inhibition of recombinant human MKK6 (4 to end residues) at 1 uM using unactive SAPK2a as substrate measured after 40 mins in presence of [gamma33P]ATP by scintillation counting method relative to control.
Sequence of Dual specificity mitogen-activated protein kinase kinase 6 (Homo sapiens) (P52564 whole entry): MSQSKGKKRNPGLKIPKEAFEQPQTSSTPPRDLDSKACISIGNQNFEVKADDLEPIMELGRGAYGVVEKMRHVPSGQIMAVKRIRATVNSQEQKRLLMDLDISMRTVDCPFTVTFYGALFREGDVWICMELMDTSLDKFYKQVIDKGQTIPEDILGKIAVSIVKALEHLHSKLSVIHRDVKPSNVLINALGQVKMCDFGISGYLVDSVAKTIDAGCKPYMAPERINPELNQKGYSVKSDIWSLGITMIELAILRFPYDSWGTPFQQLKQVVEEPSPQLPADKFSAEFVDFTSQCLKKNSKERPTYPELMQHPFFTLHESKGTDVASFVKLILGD
Series [10] has as its target Calcium/calmodulin-dependent protein kinase type 1B (Homo sapiens) (UniProt Q6P2M8). Briefly: Inhibition of full-length recombinant human CaMK1 beta at 1 uM using KKLRRTLSFAEPG as substrate measured after 40 mins in presence of [gamma33P]ATP by scintillation counting method relative to control. The procedure, abridged: (§1)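 Single-point inhibition at 1 µM was measured in the Eurofins KinaseProfiler panel. Values are the mean of two independent experiments.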

Series [11] concerns the target Activin receptor type-1-like (Homo sapiens) (UniProt P37023). Briefly: Inhibition of recombinant human ALK1 (142 to end residues) at 1 uM using casein as substrate measured after 40 mins in presence of [gamma33P]ATP by scintillation counting method relative to control.
Series [12] deals with Phosphatidylinositol 3-kinase C2 domain-containing subunit gamma (Homo sapiens) (UniProt O75747). Description: Inhibition of recombinant human PI3KC2gamma (468 to 1203 residues) at 1 uM using phosphatidylinositol as substrate measured after 40 mins by HTRF assay relative to control.
Another series concerns PC-9. Description: Antiproliferative activity against human PC9 cells assessed as inhibition of cell viability after 72 hrs by CCK-8 assay. The series is classed as functional, cell-based. As to conditions: PC-9, 72 h. The procedure, abridged:
(§2)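 Cells kept at 37 °C, 5% CO2 in DMEM or RPMI-1640 with 10% FBS and 1% penicillin/streptomycin, then seeded at 3000 cells/well (adherent) or 10,000 cells/well (suspension). Exposed to a range of concentrations for 72 h. CCK-8 added for 1-4 h before reading A450. […] Three independent experiments.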

Series [13] deals with Calcium/calmodulin-dependent protein kinase kinase 2 (Homo sapiens), Q96RR4 [T85S]. Description: Inhibition of recombinant full-length human CaMKK2 T85S mutant at 1 uM using calmodulin as substrate measured after 40 mins in presence of [gamma33P]ATP by scintillation counting method relative to control.
Sequence of Calcium/calmodulin-dependent protein kinase kinase 2 (Homo sapiens), Q96RR4 [T85S] (Q96RR4 whole entry T85S): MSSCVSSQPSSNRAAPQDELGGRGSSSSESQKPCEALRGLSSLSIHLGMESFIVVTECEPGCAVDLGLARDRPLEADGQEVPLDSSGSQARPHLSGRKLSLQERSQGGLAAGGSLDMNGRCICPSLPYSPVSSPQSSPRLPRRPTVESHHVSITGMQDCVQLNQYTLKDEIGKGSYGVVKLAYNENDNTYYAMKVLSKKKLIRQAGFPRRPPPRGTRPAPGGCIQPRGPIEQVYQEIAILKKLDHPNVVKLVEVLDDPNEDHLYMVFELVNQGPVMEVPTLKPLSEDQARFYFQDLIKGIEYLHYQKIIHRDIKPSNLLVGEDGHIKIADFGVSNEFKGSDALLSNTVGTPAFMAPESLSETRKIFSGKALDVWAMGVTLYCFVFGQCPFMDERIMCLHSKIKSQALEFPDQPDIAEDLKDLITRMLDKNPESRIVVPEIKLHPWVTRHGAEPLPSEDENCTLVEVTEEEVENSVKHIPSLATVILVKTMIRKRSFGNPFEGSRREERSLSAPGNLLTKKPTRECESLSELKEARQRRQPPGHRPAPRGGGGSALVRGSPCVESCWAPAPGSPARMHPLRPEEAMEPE
Series [14] deals with Protein kinase C beta type (Homo sapiens) (UniProt P05771). Briefly: Inhibition of recombinant human PKCbeta2 (2 to end residues) at 1 uM using histone H1 as substrate measured after 40 mins in presence of [gamma33P]ATP by scintillation counting method relative to control.
Sequence of Protein kinase C beta type (Homo sapiens) (P05771 2-671 limits assumed): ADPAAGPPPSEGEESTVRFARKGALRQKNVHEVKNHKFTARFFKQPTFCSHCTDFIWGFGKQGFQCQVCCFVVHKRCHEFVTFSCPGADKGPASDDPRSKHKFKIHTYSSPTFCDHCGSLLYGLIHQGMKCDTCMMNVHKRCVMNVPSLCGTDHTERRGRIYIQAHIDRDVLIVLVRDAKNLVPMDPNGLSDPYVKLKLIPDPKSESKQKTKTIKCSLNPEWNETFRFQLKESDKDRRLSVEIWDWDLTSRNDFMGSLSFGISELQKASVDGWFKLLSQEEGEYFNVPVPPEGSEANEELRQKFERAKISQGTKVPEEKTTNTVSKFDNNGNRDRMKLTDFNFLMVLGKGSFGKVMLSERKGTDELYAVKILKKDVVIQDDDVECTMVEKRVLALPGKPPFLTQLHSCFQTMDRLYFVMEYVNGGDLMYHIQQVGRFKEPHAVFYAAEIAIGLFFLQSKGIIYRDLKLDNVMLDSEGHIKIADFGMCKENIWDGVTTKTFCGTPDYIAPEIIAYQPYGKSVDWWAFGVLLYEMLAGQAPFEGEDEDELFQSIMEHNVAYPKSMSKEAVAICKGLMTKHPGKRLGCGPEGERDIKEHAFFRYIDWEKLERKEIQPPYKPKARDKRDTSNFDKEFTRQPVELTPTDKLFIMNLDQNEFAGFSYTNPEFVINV
Series [15] deals with Tyrosine-protein kinase BTK (Homo sapiens) (UniProt Q06187). Description: Inhibition of full-length recombinant human BTK at 1 uM using KVEKIGEGTYGVVYK as substrate measured after 40 mins in presence of [gamma33P]ATP by scintillation counting method relative to control. The essentials:
as §1

In series [16] the target is Receptor-type tyrosine-protein kinase FLT3 (Homo sapiens) (UniProt P36888). Briefly: Inhibition of recombinant human Flt3 (564 to end residues) at 1 uM using EAIYAAPFAKKK as substrate measured after 40 mins in presence of [gamma33P]ATP by scintillation counting method relative to control.
Sequence of Receptor-type tyrosine-protein kinase FLT3 (Homo sapiens) (P36888 whole entry): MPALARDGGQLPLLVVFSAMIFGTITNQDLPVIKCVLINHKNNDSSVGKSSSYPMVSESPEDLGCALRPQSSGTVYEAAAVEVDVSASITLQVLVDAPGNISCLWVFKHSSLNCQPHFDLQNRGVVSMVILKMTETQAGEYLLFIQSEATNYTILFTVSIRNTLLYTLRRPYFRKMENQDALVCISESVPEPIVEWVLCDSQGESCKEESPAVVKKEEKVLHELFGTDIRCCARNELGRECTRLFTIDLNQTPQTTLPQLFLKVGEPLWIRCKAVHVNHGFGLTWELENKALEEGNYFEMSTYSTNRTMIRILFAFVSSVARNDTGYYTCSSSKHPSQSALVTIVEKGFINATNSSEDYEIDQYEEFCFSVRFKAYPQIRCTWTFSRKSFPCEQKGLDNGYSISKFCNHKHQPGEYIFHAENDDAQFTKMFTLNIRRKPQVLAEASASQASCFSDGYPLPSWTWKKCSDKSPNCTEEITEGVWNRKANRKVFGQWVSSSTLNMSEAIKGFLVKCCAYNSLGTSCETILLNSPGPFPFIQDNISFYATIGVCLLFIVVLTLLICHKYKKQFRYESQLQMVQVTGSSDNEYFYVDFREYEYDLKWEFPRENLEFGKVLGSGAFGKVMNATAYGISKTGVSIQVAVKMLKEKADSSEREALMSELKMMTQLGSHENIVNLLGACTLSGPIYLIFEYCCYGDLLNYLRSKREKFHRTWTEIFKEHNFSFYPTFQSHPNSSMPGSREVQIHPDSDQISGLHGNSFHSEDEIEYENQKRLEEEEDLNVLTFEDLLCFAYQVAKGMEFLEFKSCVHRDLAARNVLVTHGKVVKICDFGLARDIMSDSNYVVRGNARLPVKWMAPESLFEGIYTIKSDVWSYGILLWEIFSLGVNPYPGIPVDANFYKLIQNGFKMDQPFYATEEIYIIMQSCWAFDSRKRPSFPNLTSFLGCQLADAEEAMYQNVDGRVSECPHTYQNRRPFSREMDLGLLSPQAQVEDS
The target of series [17] is Calcium/calmodulin-dependent protein kinase type II subunit alpha (Homo sapiens) (UniProt Q9UQM7). Description: Inhibition of full-length recombinant human CaMK2 alpha at 1 uM using KKLNRTLSFAEPG as substrate measured after 40 mins in presence of [gamma33P]ATP by scintillation counting method relative to control. The procedure, abridged: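 Percent inhibition of kinase activity at a single compound concentration, measured by the outsourced Eurofins KinaseProfiler panel. Values are the mean of two independent experiments.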

In a further series the test system is NCI-H1299. Description: Induction of apoptosis in human H1299 cells assessed as viable cells at 1 uM after 48 hrs by AnnexinV-FITC/PI staining-based flow cytometric analysis (reference value: 97.1%). In kind it is functional. As to conditions: NCI-H1299, 48 h, read-out: Activity. Background: Flow cytometry measures light scatter and fluorescence of single cells or particles in a stream.

For series [18], the system named is SiHa. Description: Antiproliferative activity against human SiHa cells assessed as inhibition of cell viability after 72 hrs by CCK-8 assay. In kind it is functional, cell-based. The essentials:
as §2

Series [19] deals with Calcium/calmodulin-dependent protein kinase type II subunit beta (Homo sapiens) (UniProt Q13554). Briefly: Inhibition of recombinant human CaMK2 beta (1 to 315 resiudes) at 1 uM using calmodulin as substrate measured after 40 mins in presence of [gamma33P]ATP by scintillation counting method relative to control.

Sequence of MAP/microtubule affinity-regulating kinase 3 (Homo sapiens) (P27448 whole entry, looked up): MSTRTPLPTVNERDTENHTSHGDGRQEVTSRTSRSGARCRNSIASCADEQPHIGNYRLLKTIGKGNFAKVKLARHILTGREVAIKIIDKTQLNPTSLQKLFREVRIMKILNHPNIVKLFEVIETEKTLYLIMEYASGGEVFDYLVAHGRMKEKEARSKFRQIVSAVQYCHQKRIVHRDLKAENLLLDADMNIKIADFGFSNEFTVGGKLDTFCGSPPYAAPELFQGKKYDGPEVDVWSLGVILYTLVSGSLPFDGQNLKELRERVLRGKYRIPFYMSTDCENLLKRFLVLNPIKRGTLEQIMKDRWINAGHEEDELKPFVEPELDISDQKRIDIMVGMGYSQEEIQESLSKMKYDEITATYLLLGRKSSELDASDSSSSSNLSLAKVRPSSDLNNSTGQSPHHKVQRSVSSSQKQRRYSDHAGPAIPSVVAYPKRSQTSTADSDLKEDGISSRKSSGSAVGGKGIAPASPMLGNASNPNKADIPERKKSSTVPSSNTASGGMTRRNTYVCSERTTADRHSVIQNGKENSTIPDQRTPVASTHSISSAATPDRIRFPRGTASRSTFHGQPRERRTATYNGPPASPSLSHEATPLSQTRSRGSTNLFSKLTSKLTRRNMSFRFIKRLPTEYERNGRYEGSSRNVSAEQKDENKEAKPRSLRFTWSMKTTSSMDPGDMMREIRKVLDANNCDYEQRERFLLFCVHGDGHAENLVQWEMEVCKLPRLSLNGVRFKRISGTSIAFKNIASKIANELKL
Sequence of Tyrosine-protein kinase BTK (Homo sapiens) (Q06187 whole entry): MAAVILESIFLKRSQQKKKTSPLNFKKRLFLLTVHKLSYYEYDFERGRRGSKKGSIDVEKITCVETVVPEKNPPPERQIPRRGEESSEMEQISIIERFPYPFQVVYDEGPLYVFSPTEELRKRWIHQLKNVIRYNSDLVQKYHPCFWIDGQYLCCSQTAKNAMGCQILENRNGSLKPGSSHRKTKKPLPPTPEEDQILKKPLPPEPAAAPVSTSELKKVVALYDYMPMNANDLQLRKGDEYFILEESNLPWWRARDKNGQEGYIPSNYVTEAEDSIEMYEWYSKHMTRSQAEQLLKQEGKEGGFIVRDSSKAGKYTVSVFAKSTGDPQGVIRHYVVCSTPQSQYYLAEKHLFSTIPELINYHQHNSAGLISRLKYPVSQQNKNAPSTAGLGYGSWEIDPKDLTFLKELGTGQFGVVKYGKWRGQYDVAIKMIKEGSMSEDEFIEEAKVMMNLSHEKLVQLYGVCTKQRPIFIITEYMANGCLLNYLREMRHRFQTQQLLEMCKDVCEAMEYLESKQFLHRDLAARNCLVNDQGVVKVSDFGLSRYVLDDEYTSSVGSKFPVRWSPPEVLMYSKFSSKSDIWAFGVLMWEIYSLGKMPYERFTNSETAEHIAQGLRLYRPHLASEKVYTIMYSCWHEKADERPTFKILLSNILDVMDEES
Sequence of Activin receptor type-1-like (Homo sapiens) (P37023 whole entry, the tested form may be a part): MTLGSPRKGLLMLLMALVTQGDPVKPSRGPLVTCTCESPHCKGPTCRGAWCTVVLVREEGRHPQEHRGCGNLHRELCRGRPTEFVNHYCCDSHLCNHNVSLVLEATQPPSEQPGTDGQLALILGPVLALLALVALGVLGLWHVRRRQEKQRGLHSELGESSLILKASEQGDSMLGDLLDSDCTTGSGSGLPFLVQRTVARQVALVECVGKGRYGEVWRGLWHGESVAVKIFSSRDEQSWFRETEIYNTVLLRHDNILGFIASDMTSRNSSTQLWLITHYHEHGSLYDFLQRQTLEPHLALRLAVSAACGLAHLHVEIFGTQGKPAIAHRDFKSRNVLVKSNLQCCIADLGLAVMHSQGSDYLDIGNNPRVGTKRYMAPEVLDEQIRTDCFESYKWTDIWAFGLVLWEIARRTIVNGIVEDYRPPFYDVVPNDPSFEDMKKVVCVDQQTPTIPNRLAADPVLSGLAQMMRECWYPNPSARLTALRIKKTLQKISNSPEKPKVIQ
Sequence of Calcium/calmodulin-dependent protein kinase type 1B (Homo sapiens) (Q6P2M8 whole entry): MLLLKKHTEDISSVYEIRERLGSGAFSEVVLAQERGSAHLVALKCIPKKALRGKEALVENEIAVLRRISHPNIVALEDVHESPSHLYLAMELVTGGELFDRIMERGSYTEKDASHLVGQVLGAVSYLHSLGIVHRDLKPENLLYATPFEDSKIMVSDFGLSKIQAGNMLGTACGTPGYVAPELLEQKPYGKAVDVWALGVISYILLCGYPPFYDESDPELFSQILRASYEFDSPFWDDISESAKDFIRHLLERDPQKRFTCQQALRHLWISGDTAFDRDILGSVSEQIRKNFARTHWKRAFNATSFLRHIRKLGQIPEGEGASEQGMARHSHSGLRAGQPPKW

By inhibition is commonly meant the change of the read-out against control, counted positive when it falls. The term half-life denotes the time in which the quantity being followed falls by half. For orientation: IC50 means the point on the concentration scale where inhibition reaches its midpoint. Regarding `CN(C)C(=O)c1cc2cnc(Nc3ccc(NC(=O)CCCCCCCN=C=S)cc3)nc2n1C1CCCC1`, the inhibition in series [1] is 43%; in series [2] it was 94%; in [4] it was 3%; in series [5], -1%; in series [7], 6%; in [8], 7%. In addition, the inhibition in series [9] was 30%; in series [10], 11%; in [11] it was -5%; in [12], 3%; in [13], 88%; in series [14] it was 72%. The inhibition in series [15] was found to be 96%; in series [16], 66%; in series [17] it was 61%; in [19] it was 29%. The inhibition at 0.5 µM in the series with SiHa [3] is 11%. In addition, the half-life at 2 µM in series [6] turned out to be 33 min. Moreover, the IC50 in the series on PC-9 was determined as 0.947 µM; in the series on SiHa [18], 1.81 µM. In addition, in the series on NCI-H1299, the viability at 1 µM is 89.6%.

The values are drawn from ChEMBL document CHEMBL4376814, “Novel cyclin-dependent kinase 9 (CDK9) inhibitor with suppression of cancer stemness activity against non-small-cell lung cancer” (Eur J Med Chem, 2019).
